Each structure is given as a SMILES string.

Common to all, as to assay type: functional
Assay [1] can be described thus: Inhibition of lipopolysaccharide IL4 production in human PMNC at 0.3 ug/mL by ELISA. The essentials: (§1)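 Cytokine (IL-1β, IL-2, IL-4, TNF) concentrations were measured directly by ELISA in the culture supernatants. The paper attributes the cytokines to macrophages in the culture.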
Assay [2] in a line: Inhibition of lipopolysaccharide TNFalpha production in human PMNC at 0.3 ug/mL by ELISA. The gist of the method:
as §1

A short description of assay [3]: Inhibition of lipopolysaccharide IL2 production in human PMNC at 0.3 ug/mL by ELISA. The essentials:
as §1

Assay [4] is described as follows: Inhibition of lipopolysaccharide IL1-beta production in human PMNC at 0.3 ug/mL by ELISA. The essentials: as §1

For the compound `C[C@]12C=CC(=O)C=C1CC[C@@H]1[C@@H]2[C@@H](O)C[C@@]2(C)[C@H]1CC[C@]2(O)C(=O)CO` [PREDNISOLONE], the inhibition at 0.3 µg/mL stood at 40.7% in assay [1], 47.9% in assay [2], 30.6% in assay [3] and 24.8% in assay [4].

The values are drawn from ChEMBL document CHEMBL1150167, “Sesquiterpenes from Ferula penninervis” (2002).
